Reference: ChEMBL document CHEMBL1921709, “Synthesis and activity of new macrolones: conjugates between 6(7)-(2'-aminoethyl)-amino-1-cyclopropyl-3-carboxylic acid (2'-hydroxyethyl) amides and 4″-propenoyl-azithromycin” (2011)
Converted amounts (≈) assume the structure as drawn.

Experiments:
Assay type in all cases: functional
[1] = tested on: Streptococcus pneumoniae; experiment: Antibacterial activity against inducible macrolide-resistant, constitutive lincosamide and streptogramin-resistant Streptococcus pneumoniae 134 GR M by broth microdilution method
How it was run: (§1)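 CLSI broth microdilution MIC with automated double dilutions of compound. The medium was supplemented with 5% horse serum in place of lysed blood. Bacteria were pre-grown on appropriate agar plates.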

[2] = tested on: Streptococcus pneumoniae; experiment: Antibacterial activity against efflux-mediated macrolide-resistant Streptococcus pneumoniae Ci137 by broth microdilution method; how it was run: as §1
[3] = tested on: Streptococcus pyogenes; experiment: Antibacterial activity against constitutive macrolide, lincosamide, streptogramin-resistant Streptococcus pyogenes 166 GR-Micro by broth microdilution method; how it was run: as §1
[4] = tested on: Staphylococcus aureus; experiment: Antibacterial activity against inducible macrolide, lincosamide and streptogramin B-resistant Staphylococcus aureus 90256/97 by broth microdilution method
How it was run: (§2)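 Standard CLSI broth microdilution MIC test with automated double dilutions of compound. Bacteria were pre-grown on appropriate agar plates.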

[5] = tested on: Staphylococcus aureus; experiment: Antibacterial activity against erythromycin-sensitive Staphylococcus aureus ATCC 13709 by broth microdilution method
How it was run: (§3)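 Broth microdilution following CLSI guidelines, using two-fold serial dilutions of compound. Bacteria were first grown on appropriate agar plates. Read-out is growth inhibition, reported as MIC.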

[6] = tested on: Moraxella catarrhalis; experiment: Antibacterial activity against Moraxella catarrhalis ATCC 23246 by broth microdilution method; how it was run: as §3
[7] = tested on: Streptococcus pyogenes; experiment: Antibacterial activity against inducible macrolide-lincosamide-streptogramin B resistant Streptococcus pyogenes Finland 11 by broth microdilution method; how it was run: as §1
[8] = tested on: Streptococcus pyogenes; experiment: Antibacterial activity against efflux-mediated macrolide-resistant Streptococcus pyogenes Finland 2 by broth microdilution method; how it was run: as §1
[9] = tested on: Streptococcus pneumoniae; experiment: Antibacterial activity against constitutive macrolide, lincosamide, streptogramin-resistant Streptococcus pneumoniae 58 spain by broth microdilution method; how it was run: as §1
[10] = tested on: Streptococcus pneumoniae; experiment: Antibacterial activity against erythromycin-sensitive Streptococcus pneumoniae SP 030 by broth microdilution method
How it was run: (§4)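 Broth microdilution following CLSI guidelines, except that 5% horse serum replaced lysed blood in the Streptococcus medium. Two-fold serial dilutions of compound were used. Bacteria were first grown on appropriate agar plates. Read-out is growth inhibition, reported as MIC.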

[11] = tested on: Staphylococcus aureus; experiment: Antibacterial activity against constitutive macrolide, lincosamide, streptogramin-resistant Staphylococcus aureus PK2 by broth microdilution method; how it was run: as §2
[12] = tested on: Staphylococcus aureus; experiment: Antibacterial activity against efflux-mediated macrolide-resistant Staphylococcus aureus PK1 by broth microdilution method; how it was run: as §2
[13] = tested on: Streptococcus pyogenes; experiment: Antibacterial activity against erythromycin-sensitive Streptococcus pyogenes 3565 by broth microdilution method; how it was run: as §4
[14] = tested on: Haemophilus influenzae; experiment: Antibacterial activity against Haemophilus influenzae ATCC 49247 by broth microdilution method; how it was run: as §3

Compound	MIC [1]	MIC [2]	MIC [3]	MIC [4]	MIC [5]	MIC [6]	MIC [7]	MIC [8]	MIC [9]	MIC [10]	MIC [11]	MIC [12]	MIC [13]	MIC [14]
CC[C@H]1OC(=O)[C@H](C)[C@@H](O[C@H]2C[C@@](C)(OC)[C@@H](OC(=O)CCN(C)CCNc3cc4c(cc3F)c(=O)c(C(=O)NCCO)cn4C3CC3)[C@H](C)O2)[C@H](C)[C@@H](O[C@@H]2O[C@H](C)C[C@H](N(C)C)[C@H]2O)[C@](C)(O)C[C@@H](C)CN(C)[C@H](C)[C@@H](O)[C@]1(C)O	16 µg/mL (≈ 13.7 µM)	2 µg/mL (≈ 1.72 µM)	> 64 µg/mL	> 64 µg/mL	16 µg/mL (≈ 13.7 µM)	8 µg/mL (≈ 6.86 µM)	16 µg/mL (≈ 13.7 µM)	16 µg/mL (≈ 13.7 µM)	> 64 µg/mL	≤ 0.125 µg/mL	> 64 µg/mL	> 64 µg/mL	0.5 µg/mL (≈ 0.429 µM)	16 µg/mL (≈ 13.7 µM)
COC(=O)c1cn(C2CC2)c2cc(Cl)c(NCCNC(=O)OC(C)(C)C)cc2c1=O	> 64 µg/mL	> 64 µg/mL	> 64 µg/mL	> 64 µg/mL	> 64 µg/mL	> 64 µg/mL	> 64 µg/mL	> 64 µg/mL	> 64 µg/mL	> 64 µg/mL	> 64 µg/mL	> 64 µg/mL	> 64 µg/mL	> 64 µg/mL
COC(=O)c1cn(C2CC2)c2cc(NCCNC(=O)OC(C)(C)C)c(F)cc2c1=O	> 64 µg/mL	> 64 µg/mL	> 64 µg/mL	> 64 µg/mL	> 64 µg/mL	8 µg/mL (≈ 19.1 µM)	> 64 µg/mL	> 64 µg/mL	> 64 µg/mL	> 64 µg/mL	> 64 µg/mL	> 64 µg/mL	> 64 µg/mL	> 64 µg/mL
CC(C)(C)OC(=O)NCCNc1cc2c(=O)c(C(=O)NCCO)cn(C3CC3)c2cc1Cl	> 64 µg/mL	> 64 µg/mL	> 64 µg/mL	> 64 µg/mL	> 64 µg/mL	32 µg/mL (≈ 68.8 µM)	> 64 µg/mL	> 64 µg/mL	> 64 µg/mL	16 µg/mL (≈ 34.4 µM)	> 64 µg/mL	> 64 µg/mL	64 µg/mL (≈ 138 µM)	> 64 µg/mL
CC(C)(C)OC(=O)NCCNc1cc2c(cc1F)c(=O)c(C(=O)NCCO)cn2C1CC1	> 64 µg/mL	> 64 µg/mL	> 64 µg/mL	> 64 µg/mL	64 µg/mL (≈ 143 µM)	16 µg/mL (≈ 35.7 µM)	> 64 µg/mL	> 64 µg/mL	> 64 µg/mL	16 µg/mL (≈ 35.7 µM)	> 64 µg/mL	> 64 µg/mL	16 µg/mL (≈ 35.7 µM)	> 64 µg/mL
NCCNc1cc2c(=O)c(C(=O)NCCO)cn(C3CC3)c2cc1Cl	> 64 µg/mL	> 64 µg/mL	> 64 µg/mL	> 64 µg/mL	> 64 µg/mL	64 µg/mL (≈ 175 µM)	> 64 µg/mL	> 64 µg/mL	> 64 µg/mL	64 µg/mL (≈ 175 µM)	> 64 µg/mL	> 64 µg/mL	> 64 µg/mL	> 64 µg/mL
